Source: ChEMBL document CHEMBL4392853, “Characterising covalent warhead reactivity” (Bioorg Med Chem, 2019)
Activity calls are given as the source filed them. No cut-off for these calls is given here.

Columns and labels:
[1] = Drug reactivity against cysteine in PBS buffer by NMR assay
Method in brief: (§1)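 Warhead reactivity toward cysteine was tracked by NMR, measuring the amount of warhead remaining in solution over time. Cysteine was used at 10x the warhead concentration, giving pseudo-first-order conditions. The rate constant is the gradient of the fitted line. Runs were at pH 7.4 and also at pH 9.8. Two warheads were run in triplicate and averaged; the others were run once.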

[2] = Drug reactivity against serine in PBS buffer by NMR assay
Method in brief: (§2)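 NMR time-course following the warhead in solution with serine, with the amino acid at 10x the warhead concentration (pseudo-first-order). Run at pH 7.4. The rate constant was taken from the gradient of the line. Single determinations.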

[3] = Irreversible drug reactivity against serine in PBS buffer by NMR assay; method in brief: as §2
[4] = Irreversible drug reactivity against cysteine in PBS buffer by NMR assay; method in brief: as §1
[5] = Reversible drug reactivity against cysteine in PBS buffer by NMR assay; method in brief: as §1
[6] = Reversible drug reactivity against serine in PBS buffer by NMR assay; method in brief: as §2
[7] = Drug reactivity against cysteine in PBS buffer assessed as rate constant by NMR assay
Method in brief: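 Warhead reacted in solution with cysteine held at 10x the warhead concentration, giving pseudo-first-order kinetics. Remaining warhead was followed over time by NMR, and the rate constant was taken from the gradient of the line. Runs were at pH 7.4 and also at pH 9.8. Two warheads were run in triplicate and averaged; all others were run once.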

[8] = Drug reactivity against cysteine in PBS buffer assessed as half life by NMR assay

SMILES	Activity [1]	Activity [2]	Activity [3]	Activity [4]	Activity [5]	Activity [6]	K [7]	T1/2 [8] [min]
O=C1CCN1c1ccccc1	inactive	inactive	Active	Active				
O=C(c1ccccc1)C(F)(F)F	inactive	inactive			Active	Active		
C=CC(=O)Nc1ccccc1	Active	Active			Active	Active	8.38 ×10⁻⁵ /s	
O=S(=O)(F)c1ccccc1	Active	Active						
N#Cc1ccccn1	inactive	inactive			Active	Active		
C=CS(=O)(=O)Nc1ccccc1	Active	Active			Active	Active	6.73 ×10⁻⁴ /s	17.2
C=CC(=O)c1ccccc1	Active	Active			Active	Active		
C#CC(=O)c1ccccc1	Active	Active			Active	Active		
CC1(C)S[C@@H]2[C@H](N)C(=O)N2[C@H]1C(=O)O	inactive	inactive	Active	Active				
OB1OCc2ccccc21	inactive	inactive			Active	Active		
O=C1CC(c2ccccc2)N1 (stereo not drawn)	inactive	inactive	Active	Active				
CN(C)C/C=C/C(=O)Nc1ccccc1	Active	Active			Active	Active		
N#Cc1ccccc1	inactive	inactive			Active	Active		
N#Cc1ncccn1	Active	Active			Active	Active		
c1ccc(C2CO2)cc1 (stereo not drawn)	Active	Active			Active	Active		
COC(=O)Nc1ccccc1	Active	Active						
